Activity calls are given as the source filed them. No cut-off for these calls is given here.

Chain of Leucine--tRNA ligase, cytoplasmic (Homo sapiens) (Q9P2J5 whole entry, looked up): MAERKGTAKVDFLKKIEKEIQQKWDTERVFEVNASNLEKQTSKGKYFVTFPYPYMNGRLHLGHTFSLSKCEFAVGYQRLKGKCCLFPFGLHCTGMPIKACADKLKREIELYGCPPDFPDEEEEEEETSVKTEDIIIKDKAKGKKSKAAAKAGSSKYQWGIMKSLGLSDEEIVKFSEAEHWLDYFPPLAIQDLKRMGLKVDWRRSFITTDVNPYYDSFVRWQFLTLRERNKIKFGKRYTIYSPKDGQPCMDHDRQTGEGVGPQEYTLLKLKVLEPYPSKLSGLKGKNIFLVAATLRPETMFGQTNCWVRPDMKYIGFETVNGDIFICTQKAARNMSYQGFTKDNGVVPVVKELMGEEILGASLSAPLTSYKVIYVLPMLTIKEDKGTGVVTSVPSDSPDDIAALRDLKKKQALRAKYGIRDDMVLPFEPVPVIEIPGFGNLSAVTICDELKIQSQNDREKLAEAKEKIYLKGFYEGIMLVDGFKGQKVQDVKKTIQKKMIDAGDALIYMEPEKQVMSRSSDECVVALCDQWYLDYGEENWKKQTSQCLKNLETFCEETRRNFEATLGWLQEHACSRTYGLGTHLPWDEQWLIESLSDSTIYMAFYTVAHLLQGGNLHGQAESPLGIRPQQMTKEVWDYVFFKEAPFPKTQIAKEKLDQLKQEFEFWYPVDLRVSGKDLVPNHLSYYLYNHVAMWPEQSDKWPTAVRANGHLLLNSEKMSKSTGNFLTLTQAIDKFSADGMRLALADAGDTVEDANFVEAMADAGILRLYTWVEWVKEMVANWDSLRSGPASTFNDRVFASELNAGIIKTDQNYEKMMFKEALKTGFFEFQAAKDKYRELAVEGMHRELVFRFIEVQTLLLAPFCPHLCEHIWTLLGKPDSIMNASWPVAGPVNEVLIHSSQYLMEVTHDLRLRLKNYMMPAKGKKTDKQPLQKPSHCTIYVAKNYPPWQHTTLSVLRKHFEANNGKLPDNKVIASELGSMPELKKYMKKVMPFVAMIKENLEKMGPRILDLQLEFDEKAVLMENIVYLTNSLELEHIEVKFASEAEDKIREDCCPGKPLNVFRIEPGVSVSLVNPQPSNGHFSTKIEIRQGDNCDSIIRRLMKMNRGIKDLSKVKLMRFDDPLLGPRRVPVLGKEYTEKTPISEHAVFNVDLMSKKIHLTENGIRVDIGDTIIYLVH

The target of this assay is Leucine--tRNA ligase, cytoplasmic (Homo sapiens) (UniProt Q9P2J5). Description: Inhibition of Leucyl-tRNA synthetase-mediated mTORC1 signaling activation in human HEK293 cells assessed as reduction in leucine-induced S6K phosphorylation at 200 uM preincubated for 50 mins followed by leucine-stimulation and measured after 10 mins by Western blot analysis. It is filed as cell-based. The method, boiled down:
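HEK293 cells pretreated with test agent at a fixed 200 µM, alongside rapamycin (100 nM) and leucinol (800 µM) as references. mTORC1 then activated by adding leucine for 10 min. S6K phosphorylation read by Western blot.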
On the technique in general: In western blotting, separated proteins are transferred to a membrane and probed.
On to `CO[C@H](C(=O)NS(=O)(=O)OC[C@H]1O[C@@H](n2cnc3c(N)ncnc32)C[C@@H]1O)[C@H](OC)C(C)C`, for which the inhibition result is “inactive”.

`CC(C)C[C@H](O)C(=O)NS(=O)(=O)OC[C@H]1O[C@@H](n2cnc3c(N)ncnc32)[C@@H](O)[C@@H]1O`: the inhibition entry is “Active”.

Turning to `CC(C)C[C@H](S)C(=O)NS(=O)(=O)OC[C@H]1O[C@@H](n2cnc3c(=O)[nH]cnc32)[C@H](O)[C@@H]1O`, the inhibition entry was “inactive”.

For `CC(C)[C@@H](O)[C@H](O)C(=O)NS(=O)(=O)OC[C@H]1O[C@@H](n2cnc3c(N)ncnc32)[C@@H](O)[C@@H]1O`, the inhibition entry is “inactive”.

As to `CC(C)C[C@H](Cl)C(=O)NS(=O)(=O)OC[C@H]1O[C@@H](n2cnc3c(N)ncnc32)[C@H](O)[C@@H]1O`, the inhibition entry was “inactive”.

As to `CC(C)C[C@H](N)C(=O)NS(=O)(=O)OC[C@H]1O[C@@H](n2cnc3c(N)ncnc32)C[C@@H]1O`, the inhibition entry is “inactive”.

Turning to `CN[C@@H](CC(C)C)C(=O)NS(=O)(=O)OC[C@H]1O[C@@H](n2cnc3c(N)ncnc32)[C@H](O)[C@@H]1O`, the inhibition entry is “inactive”.

In the case of `CNc1ncnc2c1ncn2[C@@H]1O[C@H](COS(=O)(=O)NC(=O)[C@@H](Cl)CC(C)C)[C@@H](O)[C@H]1O`, the inhibition entry is “inactive”.

Consider `CO[C@H](C(=O)NS(=O)(=O)OC[C@H]1O[C@@H](n2cnc3c(N)ncnc32)[C@H](O)[C@@H]1O)[C@H](O)C(C)C`, for which the inhibition result is “inactive”.

Consider `CC(C)c1cc(C(=O)NS(=O)(=O)OC[C@H]2O[C@@H](n3cnc4c(N)ncnc43)[C@H](O)[C@@H]2O)[nH]n1`, for which the inhibition entry is “inactive”.

Take `CC(C)C[C@H](O)C(=O)NS(=O)(=O)OC[C@H]1O[C@@H](n2cnc3c(N)nc(Cl)nc32)[C@H](O)[C@@H]1O`: the inhibition entry is “inactive”.

With `CC(C)[C@@H](O)[C@H](O)C(=O)NS(=O)(=O)OC[C@H]1O[C@@H](n2cnc3c(N)ncnc32)[C@@H]2OC(=O)N[C@@H]21`, the inhibition result is “inactive”.

In the case of `CC(C)c1cc(C(=O)NS(=O)(=O)OC[C@H]2O[C@@H](n3cnc4c(N)ncnc43)[C@H](O)[C@@H]2O)n(C)n1`, the inhibition result was “Active”.

Regarding `CC(C)C[C@H](O)C(=O)NS(=O)(=O)OC[C@H]1O[C@@H](n2cnc3c(N)nc(I)nc32)[C@H](O)[C@@H]1O`, the inhibition entry is “Active”.

With `Nc1ncnc2c1ncn2[C@@H]1O[C@H](COS(=O)(=O)NC(=O)[C@@H](O)[C@H](O)C2CC2)[C@H]2NC(=O)O[C@H]21`, the inhibition result is “Active”.

`CC(C)C[C@@H](O)C(=O)NS(=O)(=O)OC[C@H]1O[C@@H](n2cnc3c(=O)[nH]cnc32)[C@H](O)[C@@H]1O`: the inhibition entry is “inactive”.

Consider `CC(C)c1cc(C(=O)NS(=O)(=O)OC[C@H]2O[C@@H](n3cnc4c(N)nc(I)nc43)[C@H](O)[C@@H]2O)n(C)n1`, for which the inhibition entry is “Active”.

For the molecule `CC(C)/C=C/C(=O)NS(=O)(=O)OC[C@H]1O[C@@H](n2cnc3c(N)ncnc32)[C@H](O)[C@@H]1O`, the inhibition entry was “Active”.

As for `Nc1ncnc2c1ncn2[C@@H]1O[C@H](COS(=O)(=O)NC(=O)c2cc(C3CC3)n[nH]2)[C@@H](O)[C@H]1O`, the inhibition result is “inactive”.

With `O=C(NS(=O)(=O)OC[C@H]1O[C@@H](n2cnc3c(=O)[nH]cnc32)[C@H](O)[C@@H]1O)[C@@H](O)[C@H](O)C1CC1`, the inhibition entry was “inactive”.

For the molecule `CC(C)c1cc(C(=O)NS(=O)(=O)OC[C@H]2O[C@@H](n3cnc4c(N)nc(I)nc43)[C@H](O)[C@@H]2O)[nH]n1`, the inhibition result was “inactive”.

With `CC(C)C[C@@H](O)C(=O)NS(=O)(=O)OC[C@H]1O[C@@H](n2cnc3c(N)ncnc32)[C@H](O)[C@@H]1O`, the inhibition result is “Active”.

As for `CC(C)C[C@H](S)C(=O)NS(=O)(=O)OC[C@H]1O[C@@H](n2cnc3c(N)ncnc32)[C@H](O)[C@@H]1O`, the inhibition entry was “Active”.

Regarding `CC(C)[C@H](O)[C@@H](O)C(=O)NS(=O)(=O)OC[C@H]1O[C@@H](n2cnc3c(N)ncnc32)C[C@@H]1O`, the inhibition entry was “inactive”.

The values above are taken from ChEMBL document CHEMBL4368933, “Structure-activity relationship of leucyladenylate sulfamate analogues as leucyl-tRNA synthetase (LRS)-targeting inhibitors of Mammalian target of rapamycin complex 1 (mTORC1)” (Bioorg Med Chem, 2019).
